Converted amounts (≈) assume the structure as drawn. The source made the active and inactive calls. No cut-off for these calls is given here.
Assays:
[1] = test system: Escherichia coli; assay: Antibacterial activity against Escherichia coli AS19 after 18 to 20 hrs by broth microdilution test
[2] = test system: Pseudomonas aeruginosa; assay: Antibacterial activity against Pseudomonas aeruginosa PAO1 ATCC 15692 after 18 to 20 hrs by broth microdilution test; assay type: functional
Outline: (§1)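 Broth microdilution in Mueller–Hinton broth: compounds in triplicate serial dilutions from 2 mM downward, inoculum about 5 × 10⁵ cfu mL⁻¹, 18–20 h at 37 °C. MIC was taken as the lowest concentration inhibiting growth. The wild-type strain was run without glucose 6-phosphate.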

[3] = test system: Escherichia coli; assay: Antibacterial activity against Escherichia coli K-12 BW25113 after 18 to 20 hrs by broth microdilution test in presence of glucose-6-phosphate; assay type: functional
Outline: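 For E. coli BW25113, broth microdilution was run with glucose 6-phosphate added. Conditions: Mueller–Hinton broth, triplicate concentrations from 2 mM downward, about 5 × 10⁵ cfu mL⁻¹ inoculum, 18–20 h at 37 °C. MIC was the lowest concentration inhibiting growth.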

[4] = test system: Escherichia coli; assay: Antibacterial activity against Escherichia coli K-12 BW25113 after 18 to 20 hrs by broth microdilution test; assay type: functional
Outline: as §1

[5] = test system: Pseudomonas aeruginosa; assay: Binding affinity to Pseudomonas aeruginosa KdsD expressed Escherichia coli at 5 mM after 2 to 3 days by STD-NMR analysis
Outline: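 N-His6 Pa-KdsD was expressed in E. coli M15/pREP4 (0.5 mM IPTG, 4 h), Ni-NTA purified (>95%). Ligand at 5 mM with enzyme in PBS pH 7.0, 25 °C, sampled after 0, 2 and 3 days. STD: 50 ms Gaussian pulses, 3 s saturation, on-resonance 7.9 ppm, off-resonance 40 ppm, 2 ms T1ρ filter; free-ligand reference spectra.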

Row | MIC [1] | MIC [2] | MIC [3] | MIC [4] | Activity [5] | SMILES
1 | 250 µM (≈ 61 µg/mL) | > 2000 µM | > 2000 µM | > 2000 µM | – | CO[C@@H]1O[C@H](COP(=O)(O)O)[C@@H](O)[C@@H]1O
2 | – | – | – | – | Active | CC(=O)O[C@H](COP(=O)(O)O)[C@@H](O)C(=O)NO
3 | – | – | – | – | Active | NC(=O)[C@H](O)[C@H](O)COP(=O)(O)O
4 | 250 µM (≈ 44.5 µg/mL) | > 2000 µM | > 2000 µM | > 2000 µM | Active | CO[C@H]1O[C@H](C(=O)O)[C@@H](O)[C@@H]1O
5 | 250 µM (≈ 61 µg/mL) | > 2000 µM | > 2000 µM | > 2000 µM | – | CO[C@H]1O[C@H](COP(=O)(O)O)[C@@H](O)[C@@H]1O
6 | 250 µM (≈ 44.5 µg/mL) | > 2000 µM | > 2000 µM | > 2000 µM | Active | CO[C@@H]1O[C@H](C(=O)O)[C@@H](O)[C@@H]1O
7 | – | – | – | – | Active | O=C(NO)[C@H](O)[C@H](O)COP(=O)(O)O

From ChEMBL document CHEMBL3232738, “Arabinose 5-phosphate isomerase as a target for antibacterial design: studies with substrate analogues and inhibitors” (2014)
